# Compound activity: PubChem, several laboratories
# A selection: hits, their analogues and other compounds. The true share with any hit is near 3.3%.
# KCC2 mod: modulators of human KCC2 chloride dependent transport; Q9H2X9; KCC2 cells, thallium flux FluoZin-2 fluorescence; B-score of Tl+ flux slope (higher = more flux/activation; lower = inhibition) at 10 µM; 190,000 tested, 2.2% active; AID 1456;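 active = thallium flux slope and its plate-corrected score both differing from the plate sample mean at a set confidence after two filtering rounds, in either direction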;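 note: slope of fluorescence scaled to starting intensity during 10 to 20 s after thallium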
# ABCG2 block: blocks JC-1 efflux by human ABCG2 transporter; 190,000 tested, 0.1% active; inhibition, % at 6.6 µM; IgMXP3 cells, flow cytometry;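 active = inhibition above 80%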;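 note: 0% = DMSO and 100% = nicardipine control wells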
#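 material = IgMXP3 (ABCG2) plus far-red-tagged CCRF-Adr (ABCB1) cells | amount = 3 million cells/mL, equal mix of both lines | also added = JC-1 transporter substrate | dosing = one concentration, 6.6 µM final | schedule = 10 min at 25 °C | measured by = flow cytometric JC-1 green MFI at 530 nm | read-out basis = percent efflux inhibition, scaled nicardipine 100% to DMSO 0%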
# PMI activator: activators of human phosphomannose isomerase | activation factor at 20 µM | AID 1214 | P34949 | purified human PMI, coupled resazurin fluorescence, 20 min; hits give high values; 1 = vehicle control, 0 substrate-free wells | 190,000 tested, 0.005% active;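 active = activation factor of 2 or more at 20 µM, relative to plate controls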
# Target sequence (P34949 whole entry, looked up): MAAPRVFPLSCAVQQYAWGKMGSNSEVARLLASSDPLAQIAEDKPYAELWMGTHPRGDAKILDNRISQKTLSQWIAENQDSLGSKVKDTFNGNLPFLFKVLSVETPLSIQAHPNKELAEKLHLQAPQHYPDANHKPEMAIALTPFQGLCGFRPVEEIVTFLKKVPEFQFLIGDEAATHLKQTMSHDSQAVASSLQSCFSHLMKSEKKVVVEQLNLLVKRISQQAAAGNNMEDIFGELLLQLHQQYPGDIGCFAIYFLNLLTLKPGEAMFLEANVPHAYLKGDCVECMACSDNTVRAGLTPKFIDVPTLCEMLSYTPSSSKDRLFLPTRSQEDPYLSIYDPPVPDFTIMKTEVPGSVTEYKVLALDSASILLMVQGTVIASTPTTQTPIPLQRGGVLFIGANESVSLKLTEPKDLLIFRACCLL
# ABCB1 inh: blocks JC-1 efflux by human ABCB1 transporter; CCRF-Adr cells, flow cytometry; inhibition, % at 6.6 µM; 190,000 tested, 0.067% active; in the data active = inhibition above about 40%;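 note: 0% = vehicle and 100% = reference inhibitor; higher value means more JC-1 retained so stronger ABCB1 efflux block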
# PMI act hi M6P: increases human PMI activity with near-saturating mannose 6-phosphate; coupled PMI enzyme assay, resazurin fluorescence, 20 min; hits give high values; 1 = untreated enzyme, 0 = substrate-free blank; activation factor at 20 µM; 190,000 tested, 0.34% active;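 active = activation factor of 2 or more at 20 µM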
#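 assay system = human phosphomannose isomerase with PGI, G6PDH, diaphorase coupling enzymes | quantity = 15 ng/mL PMI | incubation = enzyme reaction with compound 20 min at room temperature | medium = HEPES pH 7.4 buffer with MgCl2 and Tween-20 | compound dosing = one concentration, 20 µM, in 1% DMSO | measured by = Diaphorase-driven resazurin-to-resorufin fluorescence, excitation 544, emission 590 nm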
# ROMK mod: modulators of human ROMK potassium channel. 130,000 tested, 2% active. B-score at 10 µM. Tet-inducible ROMK, thallium flux fluorescence; actives lie on both sides. P48048;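 active = signal ratio slope over the read window, or its plate-corrected B-score, at least 3 SD from the plate mean, either direction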;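 note: B-score of the F/F0 ratio slope over 7 to 12 s after thallium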
# Target sequence (P48048 whole entry, looked up): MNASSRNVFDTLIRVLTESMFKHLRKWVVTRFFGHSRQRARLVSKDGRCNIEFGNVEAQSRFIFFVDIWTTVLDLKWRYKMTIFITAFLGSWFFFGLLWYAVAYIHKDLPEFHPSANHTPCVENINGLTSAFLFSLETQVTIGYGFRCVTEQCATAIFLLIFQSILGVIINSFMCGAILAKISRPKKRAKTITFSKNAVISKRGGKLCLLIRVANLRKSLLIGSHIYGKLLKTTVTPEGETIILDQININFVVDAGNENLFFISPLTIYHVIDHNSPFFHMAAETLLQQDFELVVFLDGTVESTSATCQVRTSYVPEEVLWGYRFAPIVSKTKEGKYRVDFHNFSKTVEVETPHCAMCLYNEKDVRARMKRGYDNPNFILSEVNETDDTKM
# KCC2 sec1: confirmation of human KCC2 transport modulators; shares compounds with KCC2 mod; normalised thallium flux (F/F0 slope) at 10 µM; 3,700 tested, 15% active; AID 1713; HEK293-KCC2, thallium flux, FluoZin2 fluorescence; hits give high values;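 active = thallium flux slope above the same plate's solvent-only control mean plus 3 SD; inconclusive = the two replicate wells disagree; inactive = no significant difference from solvent-only control wells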
# KCC2 bumet counter: thallium flux despite bumetanide block in KCC2 cells, secondary assay 3; normalized thallium flux at 10 µM; HEK293-KCC2 + bumetanide/ouabain, thallium flux FluoZin2; hits give high values; shares compounds with KCC2 mod; 3,700 tested, 49% active;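 active = thallium entry rate above the same plate's blocked-transporter control wells by more than 3 SD; inconclusive = the two repeat wells disagree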;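 note: raw slope of fluorescence over initial fluorescence between 10 and 20 s after thallium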
# KCC2 sec2: confirmation of human KCC2 transport modulators; shares compounds with KCC2 mod; HEK293-KCC2, thallium flux FluoZin2 fluorescence; actives lie on both sides; F/F0 rise rate, 10–20 s post-thallium; normalized thallium flux at 10 µM; 3,700 tested, 23% active; AID 1715;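 active = thallium flux slope more than 3 SD above or below the plate's solvent-only control mean, mostly below; inconclusive = the two repeat wells disagreed; inactive = no significant shift from solvent-only controls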;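 note: raw slope with 0.1% DMSO as baseline and bumetanide as block control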
# HEK293 Tl flux: parental HEK flux effect, counter-screen; shares compounds with KCC2 mod; HEK293 parental cells, thallium flux FluoZin2, ouabain; baseline-ratio fluorescence slope, 10–20 s after thallium; thallium flux rate (normalised fluorescence) at 10 µM; 3,700 tested, 46% active;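 active = thallium flux rate significantly above the same plate's solvent-only control wells, beyond their mean plus 3 SD; inconclusive = the two replicate wells gave conflicting results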
# KCC2 retest ouab: modulates human KCC2 on retest with ouabain; shares compounds with KCC2 mod; HEK293-KCC2, thallium flux FluoZin2 fluorescence; bidirectional: low = inhibitor, high = activator; raw Tl+ flux slope (below DMSO = inhibition, above = activation) at 10 µM; 3,700 tested, 48% active;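 active = thallium flux slope beyond 3 SD from same-plate DMSO control mean in most replicates, usually higher, sometimes lower; inconclusive = repeat tests gave conflicting results; inactive = no significant difference from controls in most replicates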;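 note: slope of initial-normalized fluorescence between seconds 10 and 20 after thallium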
# HEK counter2: counter-screen for KCC2 modulators: effect in parental HEK293 cells; thallium flux FluoZin-2 fluorescence slope; AID 1718; thallium flux slope at 10 µM; 3,700 tested, 33% active; shares compounds with KCC2 mod;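 active = thallium flux slope above the same plate's solvent-control mean plus 3 SD in both duplicate wells; inconclusive = duplicate wells that disagreed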;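 note: run without ouabain in cells lacking the KCC2 cotransporter; slope of fluorescence scaled to its starting value between 10 and 20 s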
# An asterisk follows results filed as active; ? = inconclusive; nt = not tested or not shown.
SMILES,KCC2 mod,ABCG2 block,PMI activator,ABCB1 inh,PMI act hi M6P,ROMK mod,KCC2 sec1,KCC2 bumet counter,KCC2 sec2,HEK293 Tl flux,KCC2 retest ouab,HEK counter2
O=C(NCCSCc1ccccc1)c1ccc(F)cc1,-1.93,9.4,1,0.8,1,nt,nt,nt,nt,nt,nt,nt
N#Cc1c(N)n[nH]c1-c1cc2c([nH]1)CCCC2,0.022,-6.5,0.9,-1.0,0.8,nt,nt,nt,nt,nt,nt,nt
Cc1ccc(C(C(=O)NC(C)(C)C)N(Cc2ccccc2)C(=O)c2snc(C(N)=O)c2N)o1 (configuration not stated),-0.602,0.2,1.1,0.1,1,-0.00778,nt,nt,nt,nt,nt,nt
Cc1ccc(/C=N/n2cc(-c3ccccc3)[nH]c2=S)s1,32.6*,-0.9,1,-1.0,1,1.5,0.0236*,0.0681*,0.0373,0.0559*,0.0578*,0.0191*
Cc1ccc(Cc2cnc(N3C(=N)SC(C)C3=O)s2)cc1 (configuration not stated),10.6*,1.6,1,0.0,1,0.394,0.012,0.0303*,0.0347,0.0183*,0.0303*,0.0106
Cc1ccc(C)c(N2CCN(c3ccncc3N)CC2)c1,0.302,nt,nt,nt,nt,nt,nt,nt,nt,nt,nt,nt
O=c1oc(-c2cccs2)nc2sc3c(c12)CCCC3,nt,-1.9,1,-0.8,1,-0.526,nt,nt,nt,nt,nt,nt
O=C(CSc1ncnc2c1oc1ccccc12)NC1CCCCC1,-3.75*,4.0,1,0.1,1,nt,0.00951,0.00571,?,0.00672,0.0203*,0.0107
CC1(C)CC(=O)c2c(-c3cccnc3)n[nH]c2C1,nt,5.8,1,0.8,1,0.371,0.0101,0.00558,0.0343,0.00781,0.02,0.012
Fc1cc(F)c2nc(Nc3nc4cc5c(cc4s3)OCO5)sc2c1,8.46*,-1.8,0.9,-0.6,1.1,-0.418,0.00792,0.0169*,0.0356,0.0131*,0.0256*,0.0163*
C=C(C)c1nc(N)nc(N)n1,0.958,21.7,0.9,1.4,1,0.366,nt,nt,nt,nt,nt,nt
Cc1ccccc1NC(=S)NC(NC(=O)COc1ccccc1)C(Cl)(Cl)Cl (configuration not stated),nt,12.6,1.1,-0.3,1,nt,nt,nt,nt,nt,nt,nt
O=C1c2ccccc2C(=O)N1Cc1cccnc1,-5.35*,1.1,nt,0.5,nt,-0.0247,0.00841,0.00583,0.0306,0.00717,0.021,?
O=C(NCCN1C(=O)C2C3C=CC(C3)C2C1=O)Nc1ccccc1O (configuration not stated),-0.911,3.1,1,0.6,0.9,nt,0.00879,?,0.0314,0.00813,0.0213,0.0113
CCOc1ccc(C2=Nn3c(nnc3-c3ccccn3)SC2)cc1,-0.759,3.1,1.1,0.0,1.1,0.204,0.0103,0.0062,0.0336,0.00638,0.0217,0.0102
CCC1(CC)Cc2ccccc2-c2nc(NCCCO)[nH]c(=O)c21,0.634,2.3,0.8,0.8,1,-2.94,nt,nt,nt,nt,nt,nt
CCC1CCCCN1C(=O)CSc1nnc(CNC(=O)c2cc(OC)c(OC)c(OC)c2)o1 (configuration not stated),6.72*,0.1,1.1,0.0,1.1,0.173,0.00762,0.00464,0.0316,0.00786,0.0198,0.0113
CC(c1ccco1)N(C(=O)c1ccccc1NS(=O)(=O)c1cccc([N+](=O)[O-])c1)c1ccccn1 (configuration not stated),0.239,-0.8,1.2,0.9,1.1,-0.214,nt,nt,nt,nt,nt,nt
C/C(=N\NC(=S)Nc1ccccc1)C1Cc2ccccc2C(=O)O1 (configuration not stated),6.6*,nt,nt,nt,nt,0.61,0.00705,0.0105*,0.0327,0.0113*,0.0225,0.0126*
CC1CCN(CCCn2c(=S)[nH]c3ccccc3c2=O)CC1,0.594,0.9,1.1,-0.1,1.1,nt,nt,nt,nt,nt,nt,nt
CC(C)Sc1nnc([C@H](Cc2c[nH]c3ccccc23)NC(=O)OC(C)(C)C)o1,-6.29*,1.7,0.9,0.8,1,-0.713,0.00692,0.00506,0.028*,?,0.0126*,0.0107
CCn1ncc(CN2CCCC(CNC(=O)c3ccc(F)cc3)C2)c1C (configuration not stated),-6.17*,-0.3,nt,-0.1,nt,0.567,0.0162,0.00519,0.0282,0.00746,0.0168,0.0106
CCSc1nc2c(sc3ccccc32)c(=O)n1C(C)C,23.8*,1.5,1,0.3,1.1,0.414,0.038*,0.115*,0.0421*,0.0546*,0.0544*,0.0212*
Cc1cc(C(=O)OCC(=O)Nc2ccccc2[N+](=O)[O-])c2ccccc2n1,0.678,14.7,1,1.7,0.9,nt,nt,nt,nt,nt,nt,nt
COc1cccc(-c2cc(C(=O)N3CCc4ccccc4C3)no2)c1,3.37*,8.6,0.8,0.6,0.8,nt,0.00856,0.00582,0.0291,0.007,0.0202,0.0094
SMILES,KCC2 mod,ABCG2 block,PMI activator,ABCB1 inh,PMI act hi M6P,ROMK mod,KCC2 sec1,KCC2 bumet counter,KCC2 sec2,HEK293 Tl flux,KCC2 retest ouab,HEK counter2
CCC(=O)Nc1ccc(NC(=O)c2ccco2)cc1,nt,36.7,0.9,0.9,0.9,0.0797,0.0103,0.00938*,0.0338,0.00905*,0.0227,?
O=C(N/N=C/c1c[nH]c2ccccc12)c1sc2ccccc2c1Cl,0.13,-6.7,0.8,-1.1,0.5,nt,nt,nt,nt,nt,nt,nt
CCOC(=O)c1c(N2C(=O)Nc3cc(Cl)c(Cl)cc3N2O)sc2c1CCCCC2,-5.2*,0.0,0.9,0.0,0.9,nt,0.00853,0.0126*,0.0295,0.00763,?,0.00992
CSc1nc(C)cc(Oc2ccccc2)n1,-1.14,10.0,1,2.1,0.9,nt,nt,nt,nt,nt,nt,nt
O=C(COc1cccc(Br)c1)N/N=C/C(=O)c1ccccc1,5.88*,7.6,0.9,0.7,1,-0.291,0.00549,0.0143*,0.0316,0.012*,?,0.0146*
Cc1onc(-c2ccccc2Cl)c1C(=O)NCCN1Cc2ccccc2C1=O,nt,0.1,1,0.2,1,0.173,0.0153,0.00388,0.0311,0.00758,0.0168,0.0106
O=C(NCCc1csc(-c2ccccc2)n1)c1cccs1,nt,1.1,1,-2.2,1,nt,0.00615,0.0041,0.0227*,0.00645,0.014*,0.00941
O=C(CN1C(=O)CSc2ccccc21)N1CCc2ccccc21,-4.86*,2.8,0.9,1.1,0.8,nt,0.00698,0.00555,0.0322,0.00839,0.0138*,0.0112
S=c1[nH]nc(-c2cccnc2)n1/N=C/c1ccc(Br)s1,23*,-15.6,1,-5.7,1.1,0.111,0.0109,0.0546*,0.0325,0.0106*,0.0277,0.0115*
CCCn1cc2c(c1-c1cccc(C)c1)c(=O)n(C)c(=O)n2C,-0.295,0.6,1,0.1,1.1,nt,nt,nt,nt,nt,nt,nt
CNC(=O)CN(c1cccc(Br)c1)S(C)(=O)=O,1.81,11.5,1,0.7,1,0.735,0.0154,0.00453,0.0267,0.0074,0.0157,0.0107
